As a reminder, the IC50 is the point on the concentration scale where inhibition reaches its midpoint. A low value points to greater potency.

Each structure is given as a SMILES string.

Results on one compound are retold here after article PMC9378630 (Chemmedchem, 2022).

One series deals with human sperm. In words: AlamarBlue cytotoxicity assay in human sperm. The format is cell-based. The settings on record: human sperm and IMR‐90 fibroblasts. The essentials:
(§1)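 Sperm isolated by centrifugation: liquefied at 37 °C, HTF-washed twice, 800×g, resuspended in Low/Low (low pH/low K+) buffer. Mixed with test compound (2.2x in Low/Low). 8 half-log concentrations, 100 μM to 32 nM final, in duplicate. AlamarBlue at 37 °C, 560/590 nm fluorescence every 15 min over 3 h. IC50 from concentration-response fit.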
Background: Alamar Blue is a resazurin reagent that responds to reducing activity.

Series [1] in a line: AlamarBlue cytotoxicity assay in human sperm. The format is cell-based. The settings on record: human, human sperm. An outline of the steps: as §1
The target in the next series is CatSper (Homo sapiens, UniProt Q7RTX7+Q86XQ3+Q8NEC5+Q96P56). The settings on record: reported previously; cited from earlier work.
Series [2] can be described thus: AlamarBlue cytotoxicity assay in IMR-90 fibroblasts. The format is cell-based, human. To be noted: human, IMR-90 lung fibroblast cells. The essentials: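 IMR-90 lung fibroblasts cultured 2 weeks in EMEM + 10% FBS, split 2–4 days before use, trypsin-EDTA detached and resuspended in culture medium. Added to test compound (2.2x in Low/Low buffer). 8 half-log concentrations, 100 μM to 32 nM final, in duplicate. AlamarBlue added, 37 °C, fluorescence 560/590 nm read every 30 min over 7 h. IC50 from concentration-response fit.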

As for `COCC(=O)O[C@]1(CCN(C)CCCc2nc3ccccc3[nH]2)CCc2cc(F)ccc2[C@@H]1C(C)C` [Mibefradil, reference compound], the “Separation between potencies for blocking calcium influx and cytotoxicity” value in the series on human sperm is listed as “low separation”. Moreover, in series [1], the IC50 at 3 h was 25 ± 2 µM. In addition, at CatSper, the “Reversibility of CatSper block” value was “irreversible loss of channel function”. The compound also came in with an IC50 at 7 h in series [2] of 22 ± 1 µM.
